Results: ChEMBL document CHEMBL1154674, “Synthesis and evaluation of three 18F-labeled aminophenylbenzothiazoles as amyloid imaging agents” (J Med Chem, 2009)

How the values were obtained:
[1] = test system: Lung; assay: Biodistribution in NMRI mouse lung assessed per gram of tissue at 3.7 MBq/mL, iv after 2 mins by gamma counting; assay type: ADME, organism-based; conditions: in vivo
How it was run: (§1)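 Male NMRI mice (30-40 g) under isoflurane (1.5-2.5% in oxygen) got 0.1 mL of HPLC-purified tracer diluted with 0.9% NaCl to 3.7 MBq/mL (ethanol ≤10%) via tail vein. Mice were decapitated at 2 or 60 min p.i., and organs, blood and urine were weighed and γ-counted. Values are background-corrected %ID or %ID/g, with blood mass taken as 7% of body mass.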

[2] = test system: Intestine; assay: Biodistribution in NMRI mouse intestine at 3.7 MBq/mL, iv after 60 mins by gamma counting; assay type: ADME, organism-based; conditions: in vivo, 1 h; how it was run: as §1
[3] = test system: Heart; assay: Biodistribution in NMRI mouse heart assessed per gram of tissue at 3.7 MBq/mL, iv after 60 mins by gamma counting; assay type: ADME, organism-based; conditions: in vivo, 1 h; how it was run: as §1
[4] = Drug level in normal rhesus monkey pons assessed as standard uptake value at 81.2 MBq, iv after 14 mins by microPET; assay type: ADME, organism-based, Macaca mulatta; conditions: in vivo
[5] = Drug level in normal rhesus monkey parietal cortex assessed as standard uptake value at 81.2 MBq, iv after 52.5 mins by microPET; assay type: ADME, organism-based, Macaca mulatta; conditions: in vivo, 0.875 h
[6] = Biodistribution in NMRI mouse spleen/pancreas assessed per gram of tissue at 3.7 MBq/mL, iv after 2 mins by gamma counting; assay type: ADME, organism-based; conditions: in vivo; how it was run: as §1
[7] = Drug level in normal rhesus monkey thalamus assessed as standard uptake value at 81.2 MBq, iv after 95 mins by microPET; assay type: ADME, organism-based, Macaca mulatta; conditions: in vivo
[8] = Drug level in normal rhesus monkey frontal cortex assessed as standard uptake value at 81.2 MBq, iv after 1.5 mins by microPET; assay type: ADME, organism-based, Macaca mulatta; conditions: in vivo, 0.025 h
How it was run: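 Single normal rhesus monkey; each tracer given iv via the vena saphena, with 1 day between tracer injections. Dynamic μPET ran 180 min (5×60 s, 5×120 s, 9×300 s, 12×600 s). Images were reconstructed by filtered back projection with a RAMP filter. Regional time-activity curves were expressed as SUV.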

[9] = Biodistribution in NMRI mouse spleen/pancreas assessed per gram of tissue at 3.7 MBq/mL, iv after 60 mins by gamma counting; assay type: ADME, organism-based; conditions: in vivo, 1 h; how it was run: as §1
[10] = test system: Stomach; assay: Biodistribution in NMRI mouse stomach at 3.7 MBq/mL, iv after 60 mins by gamma counting; assay type: ADME, organism-based; conditions: in vivo, 1 h; how it was run: as §1
[11] = test system: Liver; assay: Biodistribution in NMRI mouse liver at 3.7 MBq/mL, iv after 2 mins by gamma counting; assay type: ADME, organism-based; conditions: in vivo; how it was run: as §1
[12] = Drug level in normal rhesus monkey pons assessed as standard uptake value at 81.2 MBq, iv after 17.5 mins by microPET; assay type: ADME, organism-based, Macaca mulatta; conditions: in vivo
[13] = test system: Heart; assay: Biodistribution in NMRI mouse heart assessed per gram of tissue at 3.7 MBq/mL, iv after 2 mins by gamma counting; assay type: ADME, organism-based; conditions: in vivo; how it was run: as §1
[14] = test system: Kidney; assay: Biodistribution in NMRI mouse kidney assessed per gram of tissue at 3.7 MBq/mL, iv after 2 mins by gamma counting; assay type: ADME, organism-based; conditions: in vivo; how it was run: as §1
[15] = test system: Lung; assay: Biodistribution in NMRI mouse lung at 3.7 MBq/mL, iv after 60 mins by gamma counting; assay type: ADME, organism-based; conditions: in vivo, 1 h; how it was run: as §1
[16] = Biodistribution in NMRI mouse spleen/pancreas at 3.7 MBq/mL, iv after 60 mins by gamma counting; assay type: ADME, organism-based; conditions: in vivo, 1 h; how it was run: as §1
[17] = Drug level in normal rhesus monkey thalamus assessed as standard uptake value at 96.3 MBq, iv after 12 mins by microPET; assay type: ADME, organism-based, Macaca mulatta; conditions: in vivo, 0.2 h
[18] = Drug level in normal rhesus monkey thalamus assessed as standard uptake value at 96.3 MBq, iv after 115 mins by microPET; assay type: ADME, organism-based, Macaca mulatta; conditions: in vivo
[19] = Drug level in normal rhesus monkey cerebellum assessed as standard uptake value at 96.3 MBq, iv after 0.5 mins by microPET; assay type: ADME, organism-based, Macaca mulatta; conditions: in vivo
How it was run: (§2)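 One normal rhesus monkey, each tracer given iv via the vena saphena (81.2, 96.3 or 109.4 MBq), with 1 day between tracer injections. Dynamic brain μPET over 180 min used frames of 5 × 60 s, 5 × 120 s, 9 × 300 s and 12 × 600 s. Images were reconstructed by filtered back projection with a RAMP filter. Regional time-activity curves were expressed as SUV.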

[20] = Drug level in normal rhesus monkey cerebellum assessed as standard uptake value at 96.3 MBq, iv after 10 mins by microPET; assay type: ADME, organism-based, Macaca mulatta; conditions: in vivo; how it was run: as §2
[21] = Drug level in normal rhesus monkey parietal cortex assessed as standard uptake value at 96.3 MBq, iv after 105 mins by microPET; assay type: ADME, organism-based, Macaca mulatta; conditions: in vivo, 1.75 h
[22] = Drug level in normal rhesus monkey frontal cortex assessed as standard uptake value at 96.3 MBq, iv after 10 mins by microPET; assay type: ADME, organism-based, Macaca mulatta; conditions: in vivo
[23] = Drug level in normal rhesus monkey frontal cortex assessed as standard uptake value at 96.3 MBq, iv after 1.5 mins by microPET; assay type: ADME, organism-based, Macaca mulatta; conditions: in vivo, 0.025 h
[24] = Drug level in normal rhesus monkey pons assessed as standard uptake value at 96.3 MBq, iv after 10 mins by microPET; assay type: ADME, organism-based, Macaca mulatta; conditions: in vivo
[25] = Drug level in normal rhesus monkey pons assessed as standard uptake value at 96.3 MBq, iv after 65 mins by microPET; assay type: ADME, organism-based, Macaca mulatta; conditions: in vivo
[26] = Drug level in normal rhesus monkey thalamus assessed as standard uptake value at 109.4 MBq, iv after 3.5 mins by microPET; assay type: ADME, organism-based, Macaca mulatta; conditions: in vivo
[27] = Drug level in normal rhesus monkey thalamus assessed as standard uptake value at 109.4 MBq, iv after 9.5 mins by microPET; assay type: ADME, organism-based, Macaca mulatta; conditions: in vivo
[28] = Drug level in normal rhesus monkey parietal cortex assessed as standard uptake value at 109.4 MBq, iv after 111 mins by microPET; assay type: ADME, organism-based, Macaca mulatta; conditions: in vivo
[29] = Drug level in normal rhesus monkey pons assessed as standard uptake value at 109.4 MBq, iv after 123 mins by microPET; assay type: ADME, organism-based, Macaca mulatta; conditions: in vivo, 2.05 h
[30] = Drug level in normal rhesus monkey cerebellum assessed as standard uptake value at 109.4 MBq, iv after 0.625 mins by microPET; assay type: ADME, organism-based, Macaca mulatta; conditions: in vivo, 38 s
[31] = Drug level in normal rhesus monkey pons assessed as standard uptake value at 109.4 MBq, iv after 63 mins by microPET; assay type: ADME, organism-based, Macaca mulatta; conditions: in vivo, 1.05 h
[32] = Drug level in normal rhesus monkey parietal cortex assessed as standard uptake value at 109.4 MBq, iv after 27.5 mins by microPET; assay type: ADME, organism-based, Macaca mulatta; conditions: in vivo
[33] = Drug level in normal rhesus monkey cerebellum assessed as standard uptake value at 109.4 MBq, iv after 93 mins by microPET; assay type: ADME, organism-based, Macaca mulatta; conditions: in vivo, 1.55 h
[34] = Drug level in normal rhesus monkey parietal cortex assessed as standard uptake value at 109.4 MBq, iv after 4.5 mins by microPET; assay type: ADME, organism-based, Macaca mulatta; conditions: in vivo, 0.075 h
[35] = Drug level in normal rhesus monkey pons assessed as standard uptake value at 109.4 MBq, iv after 6.5 mins by microPET; assay type: ADME, organism-based, Macaca mulatta; conditions: in vivo
[36] = Drug level in normal rhesus monkey thalamus assessed as standard uptake value at 152.9 MBq, iv after 42.5 mins by microPET; assay type: ADME, organism-based, Macaca mulatta; conditions: in vivo
[37] = Drug level in normal rhesus monkey pons assessed as standard uptake value at 152.9 MBq, iv after 57.5 mins by microPET; assay type: ADME, organism-based, Macaca mulatta; conditions: in vivo
[38] = Drug level in normal rhesus monkey pons assessed as standard uptake value at 152.9 MBq, iv after 0.5 mins by microPET; assay type: ADME, organism-based, Macaca mulatta; conditions: in vivo

Drug uptake [1] [%] | Drug uptake [2] [%] | Drug uptake [3] [%] | Drug uptake [6] [%] | Drug uptake [9] [%] | Drug uptake [10] [%] | Drug uptake [11] [%] | Drug uptake [13] [%] | Drug uptake [14] [%] | Drug uptake [15] [%] | Drug uptake [16] [%] | Compound | also measured
7.3 | 37.2 | 1 | 5.9 | 0.9 | 1.6 | 42.4 | 5.8 | 12.6 | 0.3 | 0.3 | CNc1ccc2nc(-c3ccc([18F])cc3)sc2c1 | SUV [4]: 4.757; SUV [5]: 3.552; SUV [7]: 5.301; SUV [8]: 3.245; SUV [12]: 5.124
8 | 28 | 1.3 | 5.5 | 1 | 1.2 | 41.9 | 7.4 | 11.7 | 0.6 | 0.3 | CN(C)c1ccc2nc(-c3ccc([18F])cc3)sc2c1 | SUV [17]: 2.38; SUV [18]: 2.14; SUV [19]: 0.54; SUV [20]: 1.69; SUV [21]: 1.35; SUV [22]: 2.13; SUV [23]: 1.43; SUV [24]: 1.57; SUV [25]: 1.83
8.9 | 68.6 | 0.7 | 6.8 | 1.1 | 0.6 | 39.8 | 5.9 | 13.3 | 0.3 | 0.3 | Nc1ccc2nc(-c3ccc([18F])cc3)sc2c1 | SUV [26]: 4.66; SUV [27]: 5.36; SUV [28]: 3.59; SUV [29]: 4.99; SUV [30]: 2.19; SUV [31]: 4.75; SUV [32]: 4.84; SUV [33]: 2.52; SUV [34]: 5.12; SUV [35]: 4.08
3.6 | 42.5 | 2.1 | 4.7 | 0.7 | 0.3 | 15.6 | 4.2 | 19.9 | 0.3 | 0.1 | [11CH3]Nc1ccc(-c2nc3ccc(O)cc3s2)cc1 [PITTSBURGH COMPOUND B] | SUV [36]: 1.223; SUV [37]: 0.95; SUV [38]: 0.041
